Columns and labels:
[1] = Quantitative Anticonvulsant activity administered intraperitoneally to mouse for toxicity; details: in vivo, ip
Method in brief: (§1)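 Mice dosed intraperitoneally with compound dissolved or suspended in 0.5% methylcellulose (0.01 mL per gram body weight). […] Protective index calculated as TD50/ED50 for each seizure test.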

[2] = Anti convulsant activity administered intra peritoneally to mouse for toxicity at 4 hr with dose of 100 mg/kg; 0/4= No of animals exhibiting toxicity /No of animals tested; assay type: organism-based; design: dose 100 mg/kg; details: in vivo, ip
[3] = Anti convulsant activity administered intra peritoneally to mouse for toxicity at 4 hr with dose of 300 mg/kg; 1/2= No of animals exhibiting toxicity /No of animals tested; assay type: organism-based; design: dose 300 mg/kg; details: in vivo, ip
[4] = Anti convulsant activity administered intra peritoneally to mouse for toxicity at 0.5 hr with dose of 30 mg/kg; 0/4= No of animals exhibiting toxicity /No of animals tested; assay type: organism-based; design: dose 30 mg/kg; details: in vivo, ip
[5] = Anti convulsant activity administered intra peritoneally to mouse for toxicity at 0.5 hr with dose of 100 mg/kg; 0/8= No of animals exhibiting toxicity /No of animals tested; assay type: organism-based; design: dose 100 mg/kg; details: in vivo, ip
[6] = Anti convulsant activity administered intra peritoneally to mouse for toxicity at 0.5 hr with dose of 300 mg/kg; 0/4= No of animals exhibiting toxicity /No of animals tested; assay type: organism-based; design: dose 300 mg/kg; details: in vivo, ip
[7] = system: Mus musculus; assay: Anti convulsant activity administered intra peritoneally to mouse at maximal electroshock test at 4 hr after the drug administered with dose of 30 mg/kg; 0/1= No of animals protected /No of animals tested; assay type: functional
[8] = system: Mus musculus; assay: Anti convulsant activity administered intra peritoneally to mouse at maximal electroshock test at 4 hr after the drug administered with dose of 100 mg/kg; 0/1= No of animals protected /No of animals tested; assay type: functional
[9] = system: Mus musculus; assay: Anti convulsant activity administered intra peritoneally to mouse at maximal electroshock test at 4 hr after the drug administered with dose of 100 mg/kg; 0/3= No of animals protected /No of animals tested; assay type: functional
[10] = system: Mus musculus; assay: Anti convulsant activity administered intra peritoneally to mouse at maximal electroshock test at 4 hr after the drug administered with dose of 300 mg/kg; 1/1= No of animals protected /No of animals tested; assay type: functional
[11] = system: Mus musculus; assay: Anti convulsant activity administered intra peritoneally to mouse at maximal electroshock test at 0.5 h after the drug administered with dose of 30 mg/kg; 0/1= No of animals protected /No of animals tested; assay type: functional
[12] = system: Mus musculus; assay: Anti convulsant activity administered intra peritoneally to mouse for subcutaneous metrazol test at 4 hr after the drug administered with dose of 30 mg/kg; 0/1= No of animals protected /No of animals tested; assay type: functional; details: route intraperitoneal
[13] = system: Mus musculus; assay: Anti convulsant activity administered intra peritoneally to mouse at maximal electroshock test at 0.5 hr after the drug administered with dose of 100 mg/kg; 3/3= No of animals protected /No of animals tested; assay type: functional
[14] = system: Mus musculus; assay: Anti convulsant activity administered intra peritoneally to mouse at maximal electroshock test at 0.5 hr after the drug administered with dose of 300 mg/kg; 1/1= No of animals protected /No of animals tested; assay type: functional
[15] = system: Mus musculus; assay: Anti convulsant activity administered intra peritoneally to mouse for subcutaneous metrazol test at 4 hr after the drug administered with dose of 100 mg/kg; 0/1= No of animals protected /No of animals tested; assay type: functional
[16] = system: Rattus norvegicus; assay: Quantitative Anticonvulsant activity administered orally to rat for subcutaneous metrazol test; assay type: functional
Method in brief: (§2)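 Oral dosing in rats with compound dissolved or suspended in 0.5% methylcellulose (0.04 mL per 10 g body weight). […] Protective index taken as TD50/ED50 for each test.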

[17] = system: Rattus norvegicus; assay: Anticonvulsant activity after oral administration of 30 mg/kg dose after 4 hr in rats; + means 25% of the animals protected; assay type: functional, organism-based; design: dose 30 mg/kg
Method in brief: (§3)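 Oral dosing of rats at a single dose, compound dissolved or suspended in 0.5% methylcellulose. Protection in the MES or scMet test checked 15 min, 30 min, 1 h, 2 h and 4 h after dosing. Scored as 25/50/75/100% of animals protected (+ to ++++), – for none.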

[18] = system: Rattus norvegicus; assay: Anticonvulsant activity after oral administration of 30 mg/kg dose after 2 hr in rats; ++++ means 100% of the animals protected; assay type: functional, organism-based; design: dose 30 mg/kg; method in brief: as §3
[19] = system: Rattus norvegicus; assay: Anticonvulsant activity after oral administration of 30 mg/kg dose after 30 min in rats; ++ means 50% of the animals protected; assay type: functional, organism-based; design: dose 30 mg/kg; method in brief: as §3
[20] = system: Rattus norvegicus; assay: Anticonvulsant activity after oral administration of 50 mg/kg dose after 30 min in rats; ++ means 50% of the animals protected; assay type: functional, organism-based; design: dose 50 mg/kg
Method in brief: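 Rats dosed orally with compound dissolved or suspended in 0.5% methylcellulose (0.04 mL per 10 g body weight). Anticonvulsant protection (MES or scMet) and toxicity scored at 15 min, 30 min, 1 h, 2 h and 4 h after dosing. Graded in steps of 25% of animals protected or showing toxicity.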

[21] = system: Mus musculus; assay: Quantitative Anticonvulsant activity administered intraperitoneally to mouse for protective index in subcutaneous metrazol test; assay type: functional; method in brief: as §1
[22] = system: Rattus norvegicus; assay: Anticonvulsant activity after oral administration of 30 mg/kg dose after 15 min in rats;+means 25% of the animals protected; assay type: functional, organism-based; design: dose 30 mg/kg; method in brief: as §3
[23] = system: Rattus norvegicus; assay: Anticonvulsant activity after oral administration of 30 mg/kg dose after 1 hr in rats; +++ means 75% of the animals protected; assay type: functional, organism-based; design: dose 30 mg/kg; method in brief: as §3
[24] = system: Rattus norvegicus; assay: Quantitative Anticonvulsant activity administered orally to rat at maximal electro shock test; the interval in parenthesis stands for 95% confidence interval; assay type: functional; details: po; method in brief: as §2
[25] = system: Mus musculus; assay: Quantitative Anticonvulsant activity administered intraperitoneally to mouse for maximal electro shock test; The interval in parenthesis stands for 95% confidence interval; assay type: functional; details: ip; method in brief: as §1
[26] = system: Mus musculus; assay: Anti convulsant activity administered intra peritoneally to mouse for subcutaneous metrazol test at 4 hr with dose of 300 mg/kg; 3/5= No of animals protected /No of animals tested; assay type: functional
[27] = system: Mus musculus; assay: Anti convulsant activity administered intra peritoneally to mouse for subcutaneous metrazol test at 0.5 hr with dose of 30 mg/kg; 0/1= No of animals protected /No of animals tested; assay type: functional
[28] = system: Mus musculus; assay: Anti convulsant activity administered intra peritoneally to mouse for subcutaneous metrazol test at 0.5 h with dose of 300 mg/kg; 0/1= No of animals protected /No of animals tested; assay type: functional
[29] = system: Mus musculus; assay: Anticonvulsant activity administered intraperitoneally to mouse for toxicity at 4 hr with dose of 30 mg/kg; assay type: functional; details: route intraperitoneal
Method in brief: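 Mice given compound i.p. at 30, 100 or 300 mg/kg, dissolved or suspended in 0.5% methylcellulose. Toxicity scored 0.5 h and 4 h after dosing, recorded as number of animals showing toxicity per number tested.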

[30] = system: Rattus norvegicus; assay: Quantitative Anticonvulsant activity administered orally to rat for protective index in subcutaneous metrazol test; assay type: functional; method in brief: as §2
[31] = system: Rattus norvegicus; assay: Quantitative Anticonvulsant activity administered orally to rat for protective index in maximal electro shock test;TD50/ED50; assay type: functional; method in brief: as §2
[32] = system: Mus musculus; assay: Quantitative Anticonvulsant activity administered intraperitoneally to mouse for protective index in maximal electro shock test;TD50/ED50; assay type: functional; method in brief: as §1
[33] = system: Rattus norvegicus; assay: Anticonvulsant activity after oral administration of 50 mg/kg dose after 15 min in rats; +++ means 75% of the animals protected; assay type: functional, organism-based; design: dose 50 mg/kg; method in brief: as §3

CC1(C)C(C(=O)NC(N)=O)C1(C)C [2,2,3,3-TETRAMETHYLCYCLOPROPANECARBONYLUREA]
TD50 [1]: 168 mg/kg
Toxicity [2]: 0
Toxicity [3]: 1
Toxicity [4]: 0
Toxicity [5]: 0
Toxicity [6]: 0
Activity [7]: 0
Activity [8]: 0
Activity [9]: 0
Activity [10]: 1
Activity [11]: 0
Activity [12]: 0
Activity [13]: 3
Activity [14]: 1
Activity [15]: 0
ED50 [16]: 92 mg/kg
Activity [17]: 100% of the animals protected
Activity [18]: 100% of the animals protected
Activity [19]: 100% of the animals protected
Activity [20]: 100% of the animals protected
Anticonvulsant [21]: 1.6
Activity [22]: 100% of the animals protected
Activity [23]: 100% of the animals protected
ED50 [24]: 29 mg/kg
ED50 [25]: 90 mg/kg
Activity [26]: 3
Activity [27]: 0
Activity [28]: 0
Toxicity [29]: 0
Activity [30]: 5.9
Ratio [31]: 18.5
Ratio [32]: 1.9
Anticonvulsant Activity [33]: 75% of the animals protected

From ChEMBL document CHEMBL1138683 (J Med Chem, 2004)
